Results: ChEMBL document CHEMBL4346700, “Structure-based modification of carbonyl-diphenylpyrimidines (Car-DPPYs) as a novel focal adhesion kinase (FAK) inhibitor against various stubborn cancer cells” (Eur J Med Chem, 2019)
Activity calls are given as the source filed them. No cut-off for these calls is given here.

Assays:
ASPC1 [1] = assay: Induction of apoptosis in human AsPC1 cells assessed as apoptotic bodies incubated for 72 hrs by acridine orange/ethidium bromide dye based fluorescent inverted microscopy; format: functional, cell-based
In short: (§1)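 AsPC-1 cells (about 2×10⁵ per well) were incubated 12 h, then treated with inhibitor at 150–600 nM for 72 h. Cells were washed twice with PBS and stained with AO/EB (1.0 µg/mL each in PBS). Apoptotic, necrotic and live cells were scored and counted under a fluorescent inverted microscope at 100×.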

ASPC1 [2] = assay: Antitumor activity against human AsPC1 cells xenografted in BALB/cJNju-Foxn1nu/Nju mouse assessed as inhibition of tumor growth at 30 mg/kg, po for 7 days; format: functional; settings: 168 h, read-out: TGI
In short: (§2)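 Nude mice were injected subcutaneously in the right axilla with 3×10⁶ AsPC-1 cells in 0.1 mL PBS. Three days later they were randomized into three groups and given compound orally once daily for 7 days, with controls receiving oral 25% PEG-400. Tumor volume was calculated as A×B²/2, and tumor weight was recorded; n = 3.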

ASPC1 [3] = assay: Antitumor activity against human AsPC1 cells xenografted in BALB/cJNju-Foxn1nu/Nju mouse assessed as inhibition of tumor growth at 60 mg/kg, po for 7 days; format: functional; settings: 168 h, read-out: TGI; in short: as §2
BXPC-3 = assay: Antiproliferative activity against human BxPC3 cells assessed as reduction in cell growth incubated for 72 hrs by MTT assay; settings: BXPC-3, 72 h
L02 = assay: Cytotoxicity against human L02 cells assessed as reduction in cell growth incubated for 72 hrs by MTT assay; settings: L02, 72 h
ASPC1 [4] = assay: Effect on total MEK protein level in human AsPC1 cells at 10 to 100 nM incubated for 72 hrs by immunoblotting analysis; format: cell-based; settings: aspc1, 72 h, 0.1 µM
In short: (§3)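 AsPC-1 cells were treated at 10–100 nM for 72 h and lysed. Lysates were cleared at 14,000 g for 15 min at 4 °C, and 50 µg protein was run on 8–12% SDS-PAGE and transferred to PVDF. Membranes were blocked 2 h in 5% skim milk, probed overnight at 4 °C with primary antibodies (FAK, p-FAK, MEK1, p-MEK1, ERK1/2, p-ERK1/2, β-actin) and detected by ECL.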

PANC-1 = assay: Antiproliferative activity against human PANC1 cells assessed as reduction in cell growth incubated for 72 hrs by MTT assay; settings: PANC-1, 72 h
NCI-H1975 = assay: Antiproliferative activity against human NCI-H1975 cells assessed as reduction in cell growth incubated for 72 hrs by MTT assay; settings: NCI-H1975, 72 h
ASPC1 [5] = assay: Induction of apoptosis in human AsPC1 cells assessed as nuclear condensation incubated for 72 hrs by acridine orange/ethidium bromide dye based fluorescent inverted microscopy; format: functional, cell-based; in short: as §1
ASPC1 [6] = assay: Induction of apoptosis in human AsPC1 cells assessed as nuclear fragmentation incubated for 72 hrs by acridine orange/ethidium bromide dye based fluorescent inverted microscopy; format: functional, cell-based; in short: as §1
ASPC1 [7] = settings: Homo sapiens, 125 to 1000 nM
ASPC1 [8] = assay: Antiproliferative activity against human AsPC1 cells assessed as reduction in cell growth incubated for 72 hrs by MTT assay; settings: ASPC1, 72 h
ASPC1 [9] = assay: Effect on total ERK protein level in human AsPC1 cells at 10 to 100 nM incubated for 72 hrs by immunoblotting analysis; format: cell-based; settings: aspc1, 72 h, 0.1 µM; in short: as §3
ASPC1 [10] = assay: Induction of apoptosis in human AsPC1 cells assessed as membrane blebbing incubated for 72 hrs by acridine orange/ethidium bromide dye based fluorescent inverted microscopy; format: functional, cell-based; in short: as §1
[11] = Cytotoxicity against human HPDEC cells assessed as reduction in cell growth incubated for 72 hrs by MTT assay
NCI/ADR-RES = assay: Antiproliferative activity against human MCF7/ADR cells assessed as reduction in cell growth incubated for 72 hrs by MTT assay
[12] = biological target: Focal adhesion kinase 1 (Homo sapiens) (UniProt Q05397); assay: Inhibition of FAK in human AsPC1 cells assessed as reduction in autophosphorylation at 100 nM incubated for 72 hrs by immunoblotting analysis; format: cell-based; in short: as §3
Sequence of Focal adhesion kinase 1 (Homo sapiens) (Q05397 2-1052 limits assumed): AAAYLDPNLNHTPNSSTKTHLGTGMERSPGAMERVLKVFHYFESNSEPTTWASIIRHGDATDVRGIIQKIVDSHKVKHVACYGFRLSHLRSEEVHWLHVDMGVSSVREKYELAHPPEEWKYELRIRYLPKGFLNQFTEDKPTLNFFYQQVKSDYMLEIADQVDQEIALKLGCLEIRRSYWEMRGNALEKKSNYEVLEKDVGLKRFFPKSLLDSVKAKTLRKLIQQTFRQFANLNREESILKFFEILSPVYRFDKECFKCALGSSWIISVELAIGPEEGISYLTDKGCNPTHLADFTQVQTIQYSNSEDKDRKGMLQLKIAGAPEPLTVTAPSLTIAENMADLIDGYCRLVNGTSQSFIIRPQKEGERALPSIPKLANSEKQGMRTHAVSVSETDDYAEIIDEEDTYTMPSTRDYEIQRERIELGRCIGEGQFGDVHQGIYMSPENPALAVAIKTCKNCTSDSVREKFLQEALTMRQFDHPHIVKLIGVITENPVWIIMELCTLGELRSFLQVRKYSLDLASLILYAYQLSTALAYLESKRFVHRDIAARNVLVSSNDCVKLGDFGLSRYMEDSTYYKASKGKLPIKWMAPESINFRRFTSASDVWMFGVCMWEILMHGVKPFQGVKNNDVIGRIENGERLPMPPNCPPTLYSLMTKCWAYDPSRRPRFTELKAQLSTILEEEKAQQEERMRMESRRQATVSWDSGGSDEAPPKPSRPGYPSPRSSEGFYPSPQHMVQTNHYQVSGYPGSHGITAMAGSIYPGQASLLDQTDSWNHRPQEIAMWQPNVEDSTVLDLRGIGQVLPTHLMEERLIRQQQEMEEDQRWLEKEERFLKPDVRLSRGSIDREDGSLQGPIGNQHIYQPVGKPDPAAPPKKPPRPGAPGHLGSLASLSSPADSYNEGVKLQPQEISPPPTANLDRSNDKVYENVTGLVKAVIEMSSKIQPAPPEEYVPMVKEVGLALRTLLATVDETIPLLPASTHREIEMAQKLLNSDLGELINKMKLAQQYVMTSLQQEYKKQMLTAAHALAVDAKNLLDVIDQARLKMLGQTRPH

| IC50 (BXPC-3) [nM] | IC50 (PANC-1) [nM] | IC50 (NCI-H1975) [nM] | IC50 (ASPC1 [8]) [nM] | inhibition [12] [%] | SMILES | Activity (ASPC1 [1]) | inhibition in vivo at 30 mg/kg (ASPC1 [2]) [%] | inhibition in vivo at 60 mg/kg (ASPC1 [3]) [%] | IC50 (L02) [nM] | Activity (ASPC1 [4]) | Activity (ASPC1 [5]) | Activity (ASPC1 [6]) | inhibition (ASPC1 [7]) | Activity (ASPC1 [9]) | Activity (ASPC1 [10]) | IC50 [11] [nM] | IC50 (NCI/ADR-RES) [nM] |
| --- | --- | --- | --- | --- | --- | --- | --- | --- | --- | --- | --- | --- | --- | --- | --- | --- | --- |
| 90 | 4120 | 1170 | 105 |  | CNC(=O)c1ccccc1Nc1nc(Nc2ccc(CC(=O)N3CCOCC3)cc2)ncc1Cl | Active | 87 | 67 | 3700 | Non-Toxic | Active | Active | Active | Non-Toxic | Active | 6620 | 590 |
| > 10000 | > 10000 | 514 | > 10000 |  | O=C(NC1CC1)c1ccccc1Nc1nc(Nc2ccc(OCC(=O)N3CCOCC3)cc2)ncc1Cl |  |  |  | 910 |  |  |  |  |  |  | 16700 | > 5000 |
| 5340 | 1540 | 495 | 2870 |  | CNC(=O)c1ccccc1Nc1nc(Nc2ccc(OC(C)C(=O)N3CCOCC3)cc2)ncc1Cl (configuration not stated) |  |  |  | 821 |  |  |  |  |  |  | 1040 | 1440 |
| 5990 | > 10000 | 160 | 1750 |  | CNC(=O)c1ccccc1Nc1nc(Nc2ccc(OCC(=O)N3CCOCC3)cc2)ncc1Cl |  |  |  | 594 |  |  |  |  |  |  | 4790 | 2930 |

The remaining lines, values behind:

| SMILES | IC50 (BXPC-3) [nM] | IC50 (PANC-1) [nM] | IC50 (NCI-H1975) [nM] | IC50 (ASPC1 [8]) [nM] | inhibition [12] [%] | Activity (ASPC1 [1]) | inhibition in vivo at 30 mg/kg (ASPC1 [2]) [%] | inhibition in vivo at 60 mg/kg (ASPC1 [3]) [%] | IC50 (L02) [nM] | Activity (ASPC1 [4]) | Activity (ASPC1 [5]) | Activity (ASPC1 [6]) | inhibition (ASPC1 [7]) | Activity (ASPC1 [9]) | Activity (ASPC1 [10]) | IC50 [11] [nM] | IC50 (NCI/ADR-RES) [nM] |
| --- | --- | --- | --- | --- | --- | --- | --- | --- | --- | --- | --- | --- | --- | --- | --- | --- | --- |
| CNC(=O)c1ccccc1Nc1nc(Nc2ccc(N3CCOCC3)cc2OC)ncc1Cl | > 10000 | > 10000 | > 2000 |  | 100 |  |  |  |  |  |  |  |  |  |  | 11400 | > 5000 |
| CNC(=O)c1ccccc1Nc1nc(Nc2ccc(SCC(=O)N3CCOCC3)cc2)ncc1Cl | 2890 | 5510 | 413 | 1220 |  |  |  |  | 4330 |  |  |  |  |  |  | 1990 | 1820 |
| CCC(Oc1ccc(Nc2ncc(Cl)c(Nc3ccccc3C(=O)NC)n2)cc1)C(=O)N1CCOCC1 (configuration not stated) | 8730 | 750 | 444 | 2600 |  |  |  |  | 674 |  |  |  |  |  |  | 2170 | 2100 |
